Experimental data published in ChEMBL document CHEMBL5108036, “A concise SAR-analysis of antimicrobial cationic amphipathic barbiturates for an improved activity-toxicity profile” (Eur J Med Chem, 2022).

What was measured:
[1] = Hemolytic activity in human RBC measured after 1 hr by microplate reader method; assay type: toxicity, cell-based, Erythrocyte; conditions: human, human red blood cells (erythrocytes)
Summary of the method: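 Human red blood cell lysis was used as the cytotoxicity read-out, expressed as EC50 in µg/mL. The highest concentration tested was 500 µM. Compounds were tested as di-TFA salts.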

[2] = tested on: Pseudomonas aeruginosa; test: Antibacterial activity against Pseudomonas aeruginosa ATCC 27853 incubated for 48 hrs and measured by broth microdilution assay; assay type: functional
Summary of the method: (§1)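 MICs in µg/mL were measured against the reference strains S. aureus ATCC 9144, B. subtilis 168, E. coli ATCC 25922 and P. aeruginosa ATCC 27853. Compounds were tested as di-TFA salts.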

[3] = tested on: Staphylococcus aureus; test: Antibacterial activity against Staphylococcus aureus ATCC 9144 incubated for 48 hrs and measured by broth microdilution assay; assay type: functional; summary of the method: as §1
[4] = tested on: Escherichia coli; test: Antibacterial activity against Escherichia coli ATCC 25922 incubated for 48 hrs and measured by broth microdilution assay; assay type: functional; summary of the method: as §1
[5] = tested on: Bacillus subtilis; test: Antibacterial activity against Bacillus subtilis 168 incubated for 48 hrs and measured by broth microdilution assay; assay type: functional; summary of the method: as §1
[6] = Selectivity index, ratio HC50 for hemolytic activity in human RBC to MIC for antibacterial activity against Staphylococcus aureus ATCC 9144; assay type: toxicity; conditions: human red blood cells (erythrocytes)
Summary of the method: (§2)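 SI is the ratio of RBC lysis EC50 to MIC for each reference strain.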

[7] = Selectivity index, ratio HC50 for hemolytic activity in human RBC to MIC for antibacterial activity against Bacillus subtilis 168; assay type: toxicity; conditions: human red blood cells (erythrocytes); summary of the method: as §2

| Structure (SMILES) | EC50 at 1 h [1] [µg/mL] | MIC [2] [µg/mL] | MIC [3] [µg/mL] | MIC [4] [µg/mL] | MIC [5] [µg/mL] | selectivity ratio [6] | selectivity ratio [7] |
| --- | --- | --- | --- | --- | --- | --- | --- |
| CC(C)(C)c1ccc(CC2(Cc3cc(Br)cc(Br)c3)C(=O)N(CCCN)C(=O)N(CCCN)C2=O)cc1.O=C(O)C(F)(F)F.O=C(O)C(F)(F)F | 47 | 8 | 4 | 8 | 2 | – | – |
| N=C(N)NCCN1C(=O)N(CCNC(=N)N)C(=O)C(Cc2cc(Br)cc(Br)c2)(Cc2cc(Br)cc(Br)c2)C1=O.O=C(O)C(F)(F)F.O=C(O)C(F)(F)F | 164 | 16 | 2 | 4 | 2 | – | – |
| CCCCCCC1(Cc2cc(Br)cc(Br)c2)C(=O)N(CCCCNC(=N)N)C(=O)N(CCCCNC(=N)N)C1=O.O=C(O)C(F)(F)F.O=C(O)C(F)(F)F (configuration not stated) | 58 | 8 | 2 | 4 | 4 | – | – |
| NCCCCCN1C(=O)N(CCCCCN)C(=O)C(Cc2cc(Br)cc(Br)c2)(Cc2cc(Br)cc(Br)c2)C1=O.O=C(O)C(F)(F)F.O=C(O)C(F)(F)F | 24 | 8 | 4 | 8 | 4 | – | – |
| N=C(N)NCCCN1C(=O)N(CCCNC(=N)N)C(=O)C(Cc2ccc(C(F)(F)F)cc2)(Cc2ccc(C(F)(F)F)cc2)C1=O.O=C(O)C(F)(F)F.O=C(O)C(F)(F)F | > 435 | 256 | 8 | 128 | 4 | > 54 | > 109 |
| NCCCN1C(=O)N(CCCN)C(=O)C(Cc2ccc(C(F)(F)F)cc2)(Cc2cc(Br)cc(Br)c2)C1=O.O=C(O)C(F)(F)F.O=C(O)C(F)(F)F | > 438 | 32 | 32 | 16 | 8 | – | – |
| NCCCCN1C(=O)N(CCCCN)C(=O)C(Cc2cc(Br)cc(Br)c2)(Cc2ccc3ccccc3n2)C1=O.O=C(O)C(F)(F)F.O=C(O)C(F)(F)F | > 444 | 256 | 32 | 128 | 8 | – | – |
| N=C(N)N[C@H]1C[C@H](N2C(=O)N([C@H]3C[C@H](NC(=N)N)C3)C(=O)C(Cc3cc(Br)cc(Br)c3)(Cc3cc(Br)cc(Br)c3)C2=O)C1.O=C(O)C(F)(F)F.O=C(O)C(F)(F)F | 62 | 8 | 2 | 4 | 4 | – | – |
| N=C(N)NCCCCN1C(=O)N(CCCCNC(=N)N)C(=O)C(Cc2cc(Br)c(Br)cc2Br)(Cc2cc(Br)c(Br)cc2Br)C1=O.O=C(O)C(F)(F)F.O=C(O)C(F)(F)F | 32 | 8 | 4 | 4 | 4 | – | – |
| N=C(N)NCCCCCCN1C(=O)N(CCCCCCNC(=N)N)C(=O)C(Cc2cc(Br)cc(Br)c2)(Cc2cc(Br)cc(Br)c2)C1=O.O=C(O)C(F)(F)F.O=C(O)C(F)(F)F | 57 | 32 | 4 | 4 | 4 | – | – |
| NCCCCN1C(=O)N(CCCCN)C(=O)C(Cc2cc(Br)cc(Br)c2)(C2CCCC2)C1=O.O=C(O)C(F)(F)F.O=C(O)C(F)(F)F | > 407 | 64 | 16 | 64 | 8 | – | – |
| NCCCCN1C(=O)N(CCCCN)C(=O)C(Cc2cc(Br)c(Br)cc2Br)(Cc2cc(Br)c(Br)cc2Br)C1=O.O=C(O)C(F)(F)F.O=C(O)C(F)(F)F | 27 | 8 | 4 | 8 | 4 | – | – |
| NCCCCCCN1C(=O)N(CCCCCCN)C(=O)C(Cc2cc(Br)cc(Br)c2)(Cc2cc(Br)cc(Br)c2)C1=O.O=C(O)C(F)(F)F.O=C(O)C(F)(F)F | 30 | 16 | 4 | 4 | 4 | – | – |
| N=C(N)NCCCN1C(=O)N(CCCNC(=N)N)C(=O)C(Cc2ccc(C(F)(F)F)cc2)(Cc2cc(Br)cc(Br)c2)C1=O.O=C(O)C(F)(F)F.O=C(O)C(F)(F)F (configuration not stated) | > 480 | 64 | 4 | 16 | 4 | – | – |
| N[C@H]1CC[C@H](N2C(=O)N([C@H]3CC[C@H](N)CC3)C(=O)C(Cc3cc(Br)cc(Br)c3)(Cc3cc(Br)cc(Br)c3)C2=O)CC1.O=C(O)C(F)(F)F.O=C(O)C(F)(F)F | 16 | 4 | 2 | 2 | 2 | – | – |
| N=C(N)NCCCCN1C(=O)N(CCCCNC(=N)N)C(=O)C(Cc2ccc(Br)c3ccccc23)(Cc2ccc(Br)c3ccccc23)C1=O.O=C(O)C(F)(F)F.O=C(O)C(F)(F)F | 36 | 8 | 4 | 4 | 4 | – | – |
| CCCCCCC1(Cc2cc(Br)cc(Br)c2)C(=O)N(CCCCN)C(=O)N(CCCCN)C1=O.O=C(O)C(F)(F)F.O=C(O)C(F)(F)F | 144 | 16 | 4 | 16 | 4 | – | – |

| Structure (SMILES) | EC50 at 1 h [1] [µg/mL] | MIC [2] [µg/mL] | MIC [3] [µg/mL] | MIC [4] [µg/mL] | MIC [5] [µg/mL] | selectivity ratio [6] | selectivity ratio [7] |
| --- | --- | --- | --- | --- | --- | --- | --- |
| NCCCCN1C(=O)N(CCCCN)C(=O)C(Cc2c(Br)cc(Br)cc2Br)(Cc2c(Br)cc(Br)cc2Br)C1=O.O=C(O)C(F)(F)F.O=C(O)C(F)(F)F | 30 | 4 | 2 | 4 | 2 | – | – |
| CC(C)(C)c1ccc(CC2(Cc3cc(Br)cc(Br)c3)C(=O)N(CCCCNC(=N)N)C(=O)N(CCCCNC(=N)N)C2=O)cc1.O=C(O)C(F)(F)F.O=C(O)C(F)(F)F (configuration not stated) | 39 | 4 | 2 | 2 | 2 | – | – |
| N=C(N)NCCCCN1C(=O)N(CCCCNC(=N)N)C(=O)C(Cc2ccc3ccccc3n2)(Cc2ccc3ccccc3n2)C1=O.O=C(O)C(F)(F)F.O=C(O)C(F)(F)F | > 432 | > 256 | 8 | 128 | 16 | – | – |
| N=C(N)NCCCCCN1C(=O)N(CCCCCNC(=N)N)C(=O)C(Cc2cc(Br)cc(Br)c2)(Cc2cc(Br)cc(Br)c2)C1=O.O=C(O)C(F)(F)F.O=C(O)C(F)(F)F | 29 | 8 | 4 | 4 | 4 | – | – |
| NCCCCN1C(=O)N(CCCCN)C(=O)C(Cc2cc(Br)cc(Br)c2)(Cc2ccc(Br)c3ccccc23)C1=O.O=C(O)C(F)(F)F.O=C(O)C(F)(F)F | 47 | 8 | 4 | 4 | 4 | – | – |
| CNCCCCN1C(=O)N(CCCCNC)C(=O)C(Cc2cc(Br)cc(Br)c2)(Cc2cc(Br)cc(Br)c2)C1=O.O=C(O)C(F)(F)F.O=C(O)C(F)(F)F | 73 | 16 | 8 | 8 | 4 | – | – |
| N=C(N)NCCCCN1C(=O)N(CCCCNC(=N)N)C(=O)C(Cc2c(Br)cc(Br)cc2Br)(Cc2c(Br)cc(Br)cc2Br)C1=O.O=C(O)C(F)(F)F.O=C(O)C(F)(F)F | 30 | 4 | 2 | 4 | 1 | – | – |
| N[C@H]1C[C@H](N2C(=O)N([C@H]3C[C@H](N)C3)C(=O)C(Cc3cc(Br)cc(Br)c3)(Cc3cc(Br)cc(Br)c3)C2=O)C1.O=C(O)C(F)(F)F.O=C(O)C(F)(F)F | 93 | 8 | 4 | 4 | 4 | – | – |
| NCCCCN1C(=O)N(CCCCN)C(=O)C(Cc2ccc(C(F)(F)F)cc2)(Cc2cc(Br)cc(Br)c2)C1=O.O=C(O)C(F)(F)F.O=C(O)C(F)(F)F | 342 | 64 | 16 | 32 | 8 | – | – |
| CCCCCCC1(CCCCCC)C(=O)N(CCCCNC(=N)N)C(=O)N(CCCCNC(=N)N)C1=O.O=C(O)C(F)(F)F.O=C(O)C(F)(F)F | 143 | 16 | 2 | 4 | 2 | – | – |
| N=C(N)N[C@H]1C[C@@H](N2C(=O)N([C@H]3C[C@@H](NC(=N)N)C3)C(=O)C(Cc3cc(Br)cc(Br)c3)(Cc3cc(Br)cc(Br)c3)C2=O)C1.O=C(O)C(F)(F)F.O=C(O)C(F)(F)F | 75 | 8 | 2 | 4 | 2 | – | – |
| CN(C)CCCCN1C(=O)N(CCCCN(C)C)C(=O)C(Cc2cc(Br)cc(Br)c2)(Cc2cc(Br)cc(Br)c2)C1=O.O=C(O)C(F)(F)F.O=C(O)C(F)(F)F | 157 | 64 | 8 | 8 | 4 | – | – |
| N[C@H]1C[C@@H](N2C(=O)N([C@H]3C[C@@H](N)C3)C(=O)C(Cc3cc(Br)cc(Br)c3)(Cc3cc(Br)cc(Br)c3)C2=O)C1.O=C(O)C(F)(F)F.O=C(O)C(F)(F)F | 50 | 8 | 8 | 4 | 4 | – | – |
| NCCCN1C(=O)N(CCCN)C(=O)C(Cc2ccc3cc(Br)ccc3n2)(Cc2ccc3cc(Br)ccc3n2)C1=O.O=C(O)C(F)(F)F.O=C(O)C(F)(F)F | > 455 | 256 | 32 | 64 | 8 | – | – |
| CC(C)(C)c1ccc(CC2(Cc3cc(Br)cc(Br)c3)C(=O)N(CCCCN)C(=O)N(CCCCN)C2=O)cc1.O=C(O)C(F)(F)F.O=C(O)C(F)(F)F | 82 | 8 | 4 | 8 | 4 | – | – |
| N=C(N)NCCCCN1C(=O)N(CCCCNC(=N)N)C(=O)C(Cc2ccc3cc(Br)ccc3n2)(Cc2ccc3cc(Br)ccc3n2)C1=O.O=C(O)C(F)(F)F.O=C(O)C(F)(F)F | 461 | 128 | 2 | 16 | 4 | – | – |
